In ChEMBL document CHEMBL1135749, “Stereoselective synthesis and antiviral activity of D-2',3'-didehydro-2',3'-dideoxy-2'-fluoro-4'-thionucleosides” (J Med Chem, 2002):

test system: CCRF-CEM; experiment: Cytotoxicity against CEM cells; type: cell-based; conditions: Homo sapiens
Outline: (§1)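 Uninfected log-phase cells seeded on 10-fold serial drug dilutions: Vero at 5 × 10³, CEM at 2.5 × 10³, and PHA-stimulated PBM at 5 × 10⁴ cells/well. Incubated at 37 °C in 5% CO₂ for 3 days (Vero), 4 days (CEM) or 5 days (PBM). MTT added overnight, then solubilized and read at 570 nm. IC50 by the median effect method.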

Nc1ccn([C@@H]2S[C@H](CO)C=C2F)c(=O)n1 and O=c1nc(O)ccn1[C@@H]1S[C@H](CO)C=C1F cannot be ordered by IC50: > 100 µM for the first, > 100 µM for the second.

O=c1[nH]cnc2c1ncn2[C@@H]1S[C@H](CO)C=C1F and Nc1nc2c(ncn2[C@@H]2S[C@H](CO)C=C2F)c(=O)[nH]1 cannot be ordered by IC50: > 100 µM for the first, > 100 µM for the second.

Nc1nc(=O)n([C@@H]2S[C@H](CO)C=C2F)cc1F and Cc1cn([C@@H]2S[C@H](CO)C=C2F)c(=O)nc1O cannot be ordered by IC50: > 100 µM for the first, > 100 µM for the second.

First: Nc1ncnc2c1ncn2[C@@H]1S[C@H](CO)C=C1F
Second: Nc1nc(F)nc2c1ncn2[C@@H]1S[C@H](CO)C=C1F
The IC50 of the first is higher: > 100 µM for the first, 1.1 µM for the second. The second is the more potent here.

test system: not listed separately; experiment: Antiviral activity against (HIV-1M184V) mutant strain in human PBM cells; type: functional; conditions: PBMC
Outline: (§2)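 Molecular infectious clones HIV-1 xxBru and HIV-1 M184Vpitt used in PHA-stimulated human PBM cells. Bulk 1 h infection at 100 TCID50/1 × 10⁷ cells (flask) or 200 TCID50/6 × 10⁵ cells/well. Cells then exposed to 10-fold serial compound dilutions for 5 days at 37 °C. Read-out was pelleted-virus RT activity with ³H-TTP. EC50 by the median effect method.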

Going from Nc1ccn([C@@H]2S[C@H](CO)C=C2F)c(=O)n1 to Nc1ccn([C@@H]2CS[C@H](CO)O2)c(=O)n1 [LAMIVUDINE], the EC90 rises from 125 µM to 535 µM (4.3-fold).

Work on Cc1cn([C@H]2C[C@H](N=[N+]=[N-])[C@@H](CO)O2)c(=O)[nH]c1=O [ZIDOVUDINE] yielded an EC90 of 0.003 µM.

test system: not listed separately; experiment: Antiviral activity against HIV-1xxBRU […] strain in human PBM cells; type: functional; conditions: PBMC; outline: as §2

Going from Nc1ccn([C@@H]2S[C@H](CO)C=C2F)c(=O)n1 to Nc1ccn([C@@H]2CS[C@H](CO)O2)c(=O)n1 [LAMIVUDINE], the EC90 falls from 5 µM to 0.08 µM (62-fold).

Cc1cn([C@H]2C[C@H](N=[N+]=[N-])[C@@H](CO)O2)c(=O)[nH]c1=O [ZIDOVUDINE] showed an EC90 of 0.01 µM.

test system: not listed separately; experiment: In vitro cytotoxicity against human peripheral blood mononuclear (PBM) cells; type: cell-based; conditions: not given; outline: as §1

Nc1ccn([C@@H]2S[C@H](CO)C=C2F)c(=O)n1 and O=c1nc(O)ccn1[C@@H]1S[C@H](CO)C=C1F cannot be ordered by IC50: > 100 µM for the first, > 100 µM for the second.

O=c1[nH]cnc2c1ncn2[C@@H]1S[C@H](CO)C=C1F and Nc1nc2c(ncn2[C@@H]2S[C@H](CO)C=C2F)c(=O)[nH]1 cannot be ordered by IC50: > 100 µM for the first, > 100 µM for the second.

Nc1nc(=O)n([C@@H]2S[C@H](CO)C=C2F)cc1F and Cc1cn([C@@H]2S[C@H](CO)C=C2F)c(=O)nc1O cannot be ordered by IC50: > 100 µM for the first, > 100 µM for the second.

Cc1cn([C@H]2C[C@H](N=[N+]=[N-])[C@@H](CO)O2)c(=O)[nH]c1=O [ZIDOVUDINE] and Nc1ncnc2c1ncn2[C@@H]1S[C@H](CO)C=C1F cannot be ordered by IC50: > 100 µM for the first, > 100 µM for the second.

For Nc1nc(F)nc2c1ncn2[C@@H]1S[C@H](CO)C=C1F, the IC50 was 1.5 µM.

test system: not listed separately; experiment: Anti-viral activity against HIV-1 in human PBM cells; type: functional, cell-based; conditions: PBMC
Outline: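 PHA-stimulated (2-3 days) human PBM cells from healthy seronegative donors, infected in bulk for 1 h with HIV-1 LAI (100 TCID50/1 × 10⁷ cells flask or 200 TCID50/6 × 10⁵ cells/well). Cells then placed on 10-fold serial compound dilutions in RPMI-1640 with IL-2, 5 days at 37 °C. Supernatant RT activity measured by ³H-TTP incorporation on poly(rA)·oligo(dT). EC50 obtained by the median effect method.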

Going from Nc1ccn([C@@H]2S[C@H](CO)C=C2F)c(=O)n1 to O=c1nc(O)ccn1[C@@H]1S[C@H](CO)C=C1F, the EC50 rises from 1.3 µM to > 100 µM. The first is the more potent here.

Compared with O=c1[nH]cnc2c1ncn2[C@@H]1S[C@H](CO)C=C1F, Nc1nc2c(ncn2[C@@H]2S[C@H](CO)C=C2F)c(=O)[nH]1 is 1.8-fold higher in EC50: 43.6 µM for the first, 80.5 µM for the second. The first is the more potent here.

Going from Nc1nc(=O)n([C@@H]2S[C@H](CO)C=C2F)cc1F to Cc1cn([C@@H]2S[C@H](CO)C=C2F)c(=O)nc1O, the EC50 rises from 11.6 µM to 92.3 µM (8-fold).

Going from Cc1cn([C@H]2C[C@H](N=[N+]=[N-])[C@@H](CO)O2)c(=O)[nH]c1=O [ZIDOVUDINE] to Nc1ncnc2c1ncn2[C@@H]1S[C@H](CO)C=C1F, the EC50 rises from 0.004 µM to 8.1 µM (2000-fold). The first is the more potent here.

Molecule Nc1nc(F)nc2c1ncn2[C@@H]1S[C@H](CO)C=C1F has an EC50 of 1.2 µM.

test system: Vero; experiment: Cytotoxicity against Vero cells; type: cell-based; conditions: Chlorocebus sabaeus; outline: as §1

Nc1ccn([C@@H]2S[C@H](CO)C=C2F)c(=O)n1 and O=c1nc(O)ccn1[C@@H]1S[C@H](CO)C=C1F cannot be ordered by IC50: > 100 µM for the first, > 100 µM for the second.

O=c1[nH]cnc2c1ncn2[C@@H]1S[C@H](CO)C=C1F and Nc1nc2c(ncn2[C@@H]2S[C@H](CO)C=C2F)c(=O)[nH]1 cannot be ordered by IC50: > 100 µM for the first, > 100 µM for the second.

Going from Nc1nc(=O)n([C@@H]2S[C@H](CO)C=C2F)cc1F to Cc1cn([C@@H]2S[C@H](CO)C=C2F)c(=O)nc1O, the IC50 falls from > 100 µM to 53 µM. The second is the more potent here.

Going from Nc1ncnc2c1ncn2[C@@H]1S[C@H](CO)C=C1F to Nc1nc(F)nc2c1ncn2[C@@H]1S[C@H](CO)C=C1F, the IC50 falls from > 100 µM to 7.6 µM. The second is the more potent here.

molecular target: Adenosine deaminase (Bos taurus) (UniProt P56658); experiment: Half life value of the compound; conditions: not given

Nc1ncnc2c1ncn2[C@@H]1S[C@H](CO)C=C1F and Nc1ncnc2c1ncn2[C@@H]1O[C@H](CO)C=C1F are within 1.5-fold of each other in half-life: 33 min for the first, 42 min for the second.

Molecule Nc1ncnc2c1ncn2[C@@H]1O[C@H](CO)[C@@H](O)[C@H]1O [ADENOSINE] has a half-life of 0.5 min.
